Assay results from ChEMBL document CHEMBL1138064, “Discovery of N-[(3R)-1-azabicyclo[2.2.2]oct-3-yl]furo[2,3-c]pyridine-5-carboxamide, an agonist of the alpha7 nicotinic acetylcholine receptor, for the potential treatment of cognitive deficits in schizophrenia: synthesis and structure--activity relationship” (J Med Chem, 2006).
The source made the active and inactive calls. No cut-off for these calls is given here.

Assays:
[1] = target: Translocator protein (Homo sapiens) (UniProt P30536); test: Inhibition of peripheral BZD receptor at 1 uM
Sequence of Translocator protein (Homo sapiens) (P30536 whole entry): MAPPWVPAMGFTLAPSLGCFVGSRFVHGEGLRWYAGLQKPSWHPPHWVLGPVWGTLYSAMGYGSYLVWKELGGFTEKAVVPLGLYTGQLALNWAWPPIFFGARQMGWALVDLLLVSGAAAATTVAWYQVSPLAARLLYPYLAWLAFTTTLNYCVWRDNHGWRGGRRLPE

[2] = target: Substance-K receptor (Homo sapiens) (UniProt P21452); test: Inhibition of NK2 receptor at 1 uM
[3] = target: Gastrin/cholecystokinin type B receptor (Homo sapiens) (UniProt P32239); test: Inhibition of CCK2 receptor at 1 uM
[4] = target: Adenosine A2 receptor (Homo sapiens) (UniProt P29275+P29274); test: Inhibition of adenosine A2 receptor at 1 uM; assay type: protein assay
[5] = target: B2 bradykinin receptor (Homo sapiens) (UniProt P30411); test: Inhibition of B2 receptor at 1 uM
Sequence of B2 bradykinin receptor (Homo sapiens) (P30411 whole entry): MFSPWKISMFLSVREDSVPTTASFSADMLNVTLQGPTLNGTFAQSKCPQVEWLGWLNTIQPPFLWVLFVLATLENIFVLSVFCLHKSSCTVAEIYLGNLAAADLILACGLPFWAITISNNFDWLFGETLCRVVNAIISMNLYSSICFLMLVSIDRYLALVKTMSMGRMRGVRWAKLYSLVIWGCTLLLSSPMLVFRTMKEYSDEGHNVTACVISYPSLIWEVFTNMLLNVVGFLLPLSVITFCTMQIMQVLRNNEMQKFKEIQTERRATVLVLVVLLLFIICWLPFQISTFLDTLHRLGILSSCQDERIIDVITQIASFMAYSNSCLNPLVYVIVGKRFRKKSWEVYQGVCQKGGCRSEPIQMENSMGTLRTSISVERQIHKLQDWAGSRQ

[6] = target: Nitric oxide synthase, inducible (Homo sapiens) (UniProt P35228); test: Inhibition of Nitric oxide synthase, inducible at 1 uM
Sequence of Nitric oxide synthase, inducible (Homo sapiens) (P35228 whole entry): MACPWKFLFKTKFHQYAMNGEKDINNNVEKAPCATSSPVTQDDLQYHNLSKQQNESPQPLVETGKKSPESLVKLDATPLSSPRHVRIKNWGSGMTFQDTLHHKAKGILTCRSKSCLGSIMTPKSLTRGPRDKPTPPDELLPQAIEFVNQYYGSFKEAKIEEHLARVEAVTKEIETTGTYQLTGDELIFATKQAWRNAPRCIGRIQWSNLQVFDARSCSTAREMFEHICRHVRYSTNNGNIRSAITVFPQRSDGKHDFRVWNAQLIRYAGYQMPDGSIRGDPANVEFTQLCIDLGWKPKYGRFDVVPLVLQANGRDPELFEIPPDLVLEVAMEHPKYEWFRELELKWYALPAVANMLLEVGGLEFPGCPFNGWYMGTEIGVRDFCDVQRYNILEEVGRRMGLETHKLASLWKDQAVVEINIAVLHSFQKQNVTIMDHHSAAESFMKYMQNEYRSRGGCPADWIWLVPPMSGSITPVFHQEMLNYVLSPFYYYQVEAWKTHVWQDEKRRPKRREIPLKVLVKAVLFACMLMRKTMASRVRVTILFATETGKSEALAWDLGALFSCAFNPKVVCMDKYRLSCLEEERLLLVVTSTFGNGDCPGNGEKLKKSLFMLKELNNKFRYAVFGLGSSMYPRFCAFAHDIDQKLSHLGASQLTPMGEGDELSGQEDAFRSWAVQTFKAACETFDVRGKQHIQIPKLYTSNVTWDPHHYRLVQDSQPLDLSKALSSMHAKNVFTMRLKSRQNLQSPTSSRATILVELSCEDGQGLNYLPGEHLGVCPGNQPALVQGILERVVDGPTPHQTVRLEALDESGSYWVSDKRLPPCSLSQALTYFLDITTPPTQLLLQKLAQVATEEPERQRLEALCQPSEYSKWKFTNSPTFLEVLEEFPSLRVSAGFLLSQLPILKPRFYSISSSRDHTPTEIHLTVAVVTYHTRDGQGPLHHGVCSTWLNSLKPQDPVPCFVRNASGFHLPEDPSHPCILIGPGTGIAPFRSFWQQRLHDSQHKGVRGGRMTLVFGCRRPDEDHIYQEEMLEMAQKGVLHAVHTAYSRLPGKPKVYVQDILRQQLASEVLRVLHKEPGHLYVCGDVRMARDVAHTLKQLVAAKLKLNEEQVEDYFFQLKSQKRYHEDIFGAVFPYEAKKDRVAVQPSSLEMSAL

[7] = target: Phospholipase A2 (Homo sapiens) (UniProt P04054); test: Inhibition of phospholipase A2 at 1 uM
Sequence of Phospholipase A2 (Homo sapiens) (P04054 23-148 limits assumed): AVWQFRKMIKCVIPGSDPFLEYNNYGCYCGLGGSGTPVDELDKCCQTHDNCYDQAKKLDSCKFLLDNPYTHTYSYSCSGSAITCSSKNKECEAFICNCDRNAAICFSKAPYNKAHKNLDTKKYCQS

[8] = target: Phosphodiesterase 4 (Homo sapiens) (UniProt P27815+Q08499+Q07343+Q08493); test: Inhibition of PDE4 at 1 uM; assay type: protein assay
[9] = target: Cathepsin G (Homo sapiens) (UniProt P08311); test: Inhibition of cathepsin G at 1 uM
[10] = target: Sodium-dependent serotonin transporter (Homo sapiens) (UniProt P31645); test: Inhibition of human 5-HT transporter at 1 uM
[11] = target: D(2) dopamine receptor (Homo sapiens) (UniProt P14416); test: Inhibition of D2 receptor at 1 uM
[12] = target: Cytochrome P450 2D6 (Homo sapiens, UniProt P10635); test: Inhibition of CYP2D6; assay type: ADME
Sequence of Cytochrome P450 2D6 (P10635 whole entry): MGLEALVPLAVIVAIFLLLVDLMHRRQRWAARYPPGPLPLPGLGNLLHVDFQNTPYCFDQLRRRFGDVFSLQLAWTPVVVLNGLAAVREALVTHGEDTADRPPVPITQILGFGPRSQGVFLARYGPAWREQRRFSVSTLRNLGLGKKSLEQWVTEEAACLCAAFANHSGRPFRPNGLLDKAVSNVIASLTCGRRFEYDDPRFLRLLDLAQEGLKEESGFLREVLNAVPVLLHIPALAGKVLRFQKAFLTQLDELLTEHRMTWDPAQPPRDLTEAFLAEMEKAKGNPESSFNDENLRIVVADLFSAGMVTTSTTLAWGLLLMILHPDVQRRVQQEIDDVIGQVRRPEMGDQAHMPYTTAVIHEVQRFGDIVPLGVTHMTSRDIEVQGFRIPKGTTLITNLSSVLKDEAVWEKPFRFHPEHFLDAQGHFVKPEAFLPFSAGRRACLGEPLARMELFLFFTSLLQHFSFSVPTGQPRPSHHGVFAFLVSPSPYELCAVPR

[13] = target: Nociceptin receptor (Homo sapiens) (UniProt P41146); test: Inhibition of ORL1 receptor at 1 uM
Sequence of Nociceptin receptor (Homo sapiens) (P41146 whole entry): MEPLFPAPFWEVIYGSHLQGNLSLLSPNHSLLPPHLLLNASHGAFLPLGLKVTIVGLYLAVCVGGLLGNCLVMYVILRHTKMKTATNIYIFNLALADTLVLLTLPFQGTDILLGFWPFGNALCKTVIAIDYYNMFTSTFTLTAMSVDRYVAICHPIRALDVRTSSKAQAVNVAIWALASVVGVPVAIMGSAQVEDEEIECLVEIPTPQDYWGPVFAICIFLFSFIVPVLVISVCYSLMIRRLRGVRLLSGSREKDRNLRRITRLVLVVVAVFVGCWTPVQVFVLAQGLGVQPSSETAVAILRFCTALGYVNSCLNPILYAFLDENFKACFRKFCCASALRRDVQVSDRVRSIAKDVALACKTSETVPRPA

[14] = target: Human immunodeficiency virus type 1 protease (Human immunodeficiency virus 1) (UniProt Q72874); test: Inhibition of HIV1 protease at 1 uM
[15] = target: Vasoactive intestinal polypeptide receptor 2 (Homo sapiens) (UniProt P41587); test: Inhibition of PACAP receptor at 1 uM
Sequence of Vasoactive intestinal polypeptide receptor 2 (Homo sapiens) (P41587 whole entry): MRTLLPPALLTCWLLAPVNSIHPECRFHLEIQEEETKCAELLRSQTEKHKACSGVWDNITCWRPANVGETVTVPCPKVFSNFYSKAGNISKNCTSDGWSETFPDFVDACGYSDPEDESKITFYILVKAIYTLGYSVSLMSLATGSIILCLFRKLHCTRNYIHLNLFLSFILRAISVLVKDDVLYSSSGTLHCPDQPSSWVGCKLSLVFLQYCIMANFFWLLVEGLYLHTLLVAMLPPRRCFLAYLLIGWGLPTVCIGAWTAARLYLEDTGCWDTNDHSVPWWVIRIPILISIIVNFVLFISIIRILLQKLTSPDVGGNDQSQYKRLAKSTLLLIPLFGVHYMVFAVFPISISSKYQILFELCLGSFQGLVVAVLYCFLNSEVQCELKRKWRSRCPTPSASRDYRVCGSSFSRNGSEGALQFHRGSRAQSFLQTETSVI

[16] = organism: Homo sapiens; test: Inhibition of phospholipase C at 1 uM
[17] = target: Neuronal acetylcholine receptor; alpha3/beta4 (Homo sapiens, UniProt P30926+P32297); test: Inhibition of alpha-3-beta-4 nAChR expressed in SHSY5Y cells by FLIPR assay; assay type: functional, cell-based, SH-SY5Y
Summary of the method: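 FLIPR cell-based functional assay in SH-SY5Y cells, which carry α3β4-containing ganglion-type nAChRs; tested for agonist and antagonist activity; IC50 in µM.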

[18] = Oral bioavailability in rat constant infusion model; assay type: ADME, organism-based; conditions: in vivo
Summary of the method: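 Rat clearance and oral bioavailability derived from a constant infusion model.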

[19] = target: Muscarinic acetylcholine receptor M5 (Homo sapiens) (UniProt P08912); test: Inhibition of M5 receptor at 1 uM
Sequence of Muscarinic acetylcholine receptor M5 (Homo sapiens) (P08912 whole entry): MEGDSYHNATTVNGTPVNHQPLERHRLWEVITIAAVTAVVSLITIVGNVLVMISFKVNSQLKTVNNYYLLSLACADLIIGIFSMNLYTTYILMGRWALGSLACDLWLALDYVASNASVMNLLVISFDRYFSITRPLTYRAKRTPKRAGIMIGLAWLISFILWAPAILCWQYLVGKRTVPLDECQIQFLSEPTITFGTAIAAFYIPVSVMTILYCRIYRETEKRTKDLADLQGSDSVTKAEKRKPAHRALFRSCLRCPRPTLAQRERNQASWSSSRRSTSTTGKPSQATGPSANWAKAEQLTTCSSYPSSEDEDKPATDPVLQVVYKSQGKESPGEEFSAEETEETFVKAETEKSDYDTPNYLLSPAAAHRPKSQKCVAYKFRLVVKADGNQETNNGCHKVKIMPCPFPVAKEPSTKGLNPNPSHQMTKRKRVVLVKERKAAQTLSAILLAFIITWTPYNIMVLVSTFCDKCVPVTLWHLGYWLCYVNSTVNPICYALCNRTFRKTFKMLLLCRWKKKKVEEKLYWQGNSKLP

[20] = target: Cholecystokinin receptor type A (Homo sapiens) (UniProt P32238); test: Inhibition of CCK1 receptor at 1 uM
Sequence of Cholecystokinin receptor type A (Homo sapiens) (P32238 whole entry): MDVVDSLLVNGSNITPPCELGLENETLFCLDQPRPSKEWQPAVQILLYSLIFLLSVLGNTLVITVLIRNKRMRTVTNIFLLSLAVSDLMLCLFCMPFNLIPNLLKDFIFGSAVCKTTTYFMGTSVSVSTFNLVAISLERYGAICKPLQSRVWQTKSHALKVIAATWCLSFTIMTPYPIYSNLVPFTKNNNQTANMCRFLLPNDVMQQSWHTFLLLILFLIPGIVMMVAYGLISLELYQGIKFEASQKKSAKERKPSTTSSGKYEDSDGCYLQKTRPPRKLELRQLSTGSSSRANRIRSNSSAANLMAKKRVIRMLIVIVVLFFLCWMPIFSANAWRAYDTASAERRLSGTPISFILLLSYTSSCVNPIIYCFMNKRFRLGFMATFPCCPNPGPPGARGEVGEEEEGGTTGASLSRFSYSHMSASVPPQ

[21] = target: 5-hydroxytryptamine receptor 1B (Homo sapiens) (UniProt P28222); test: Inhibition of 5HT1B receptor at 1 uM
[22] = target: 5-hydroxytryptamine receptor 1A (Homo sapiens) (UniProt P08908); test: Inhibition of 5HT1A receptor at 1 uM
[23] = target: Beta-2 adrenergic receptor (Homo sapiens) (UniProt P07550); test: Inhibition of adrenergic beta-2 receptor at 1 uM
[24] = test system: Rattus norvegicus; test: Reversal of amphetamine-induced gating deficit in Sprague-Dawley at 0.3 mg/kg, iv; assay type: functional, organism-based; design: dose 0.3 mg/kg
Summary of the method: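 Anesthetised rats; d-amphetamine 1 mg/kg iv given to disrupt auditory gating recorded in the hippocampal CA3 region (conditioning vs test responses, analogous to human P50). Agonist given iv afterwards; read-out is % gating versus amphetamine-alone. The 10 mg/kg dose was run as a separate experiment. Brain drug levels were measured after the iv doses.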

[25] = target: Prostaglandin G/H synthase 1 (Homo sapiens) (UniProt P23219); test: Inhibition of COX1 at 1 uM
[26] = target: Adrenergic receptor alpha-1 (Homo sapiens) (UniProt P35348+P25100+P35368); test: Inhibition of adrenergic alpha1 receptor at 1 uM; assay type: protein assay
[27] = target: D(4) dopamine receptor (Homo sapiens) (UniProt P21917); test: Inhibition of D4.4 receptor at 1 uM
[28] = target: Cathepsin B (Homo sapiens) (UniProt P07858); test: Inhibition of cathepsin B at 1 uM
[29] = target: Sodium-dependent dopamine transporter (Homo sapiens) (UniProt Q01959); test: Inhibition of dopamine uptake at human DA transporter at 1 uM
[30] = target: Vasoactive intestinal polypeptide receptor 1 (Homo sapiens) (UniProt P32241); test: Inhibition of VIP1 receptor at 1 uM
[31] = target: L-type calcium channel, verapamil site (Homo sapiens, UniProt O60840+Q01668+Q13698+Q13936); test: Inhibition of verapamil site of Calcium channel L type at 1 uM; assay type: protein assay
[32] = target: Sodium-dependent noradrenaline transporter (Homo sapiens) (UniProt P23975); test: Inhibition of human NE transporter at 1 uM
[33] = Ratio of drug level in brain against plasma in rat by MBUA method after 60 min; assay type: ADME, organism-based; conditions: brain and plasma
[34] = target: Muscarinic acetylcholine receptor M3 (Homo sapiens) (UniProt P20309); test: Inhibition of M3 receptor at 1 uM
[35] = target: Adenosine receptor A3 (Homo sapiens) (UniProt P0DMS8); test: Inhibition of adenosine A3 receptor at 1 uM
Sequence of Adenosine receptor A3 (Homo sapiens) (P0DMS8 whole entry): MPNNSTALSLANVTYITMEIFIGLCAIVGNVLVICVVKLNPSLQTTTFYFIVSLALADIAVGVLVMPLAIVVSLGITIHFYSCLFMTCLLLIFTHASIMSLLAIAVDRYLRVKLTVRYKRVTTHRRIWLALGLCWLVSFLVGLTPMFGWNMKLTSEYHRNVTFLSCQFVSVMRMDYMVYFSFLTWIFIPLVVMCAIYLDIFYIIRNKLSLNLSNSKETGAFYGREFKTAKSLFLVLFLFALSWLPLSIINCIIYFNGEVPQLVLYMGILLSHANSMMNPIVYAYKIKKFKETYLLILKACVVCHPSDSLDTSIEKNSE

[36] = target: Epidermal growth factor receptor (Homo sapiens) (UniProt P00533); test: Inhibition of EGFR at 1 uM
[37] = Oral bioavailability in rat at 5 mg/kg; assay type: ADME, organism-based; conditions: in vivo
[38] = target: Soluble guanylate cyclase (Homo sapiens) (UniProt Q02153+O75343+P33402+Q02108); test: Inhibition of stimulated guanylate cyclase at 1 uM; assay type: protein-complex assay
[39] = target: Delta-type opioid receptor (Homo sapiens) (UniProt P41143); test: Inhibition of human delta opioid receptor at 1 uM
[40] = target: Serotonin 3 (5-HT3) receptor (Homo sapiens) (UniProt P46098+A5X5Y0+O95264+Q70Z44+Q8WXA8); test: Inhibition of 5HT3 receptor at 1 uM; assay type: protein-complex assay
[41] = target: Glutamate [NMDA] receptor (Homo sapiens) (UniProt Q05586+Q12879+Q13224+O15399+O60391+Q14957+Q8TCU5); test: Inhibition of NMDA receptor at 1 uM; assay type: protein-complex assay
[42] = target: MAO-B (Homo sapiens, UniProt P27338); test: Inhibition of MAO-B at 1 uM
Sequence of MAO-B (P27338 whole entry): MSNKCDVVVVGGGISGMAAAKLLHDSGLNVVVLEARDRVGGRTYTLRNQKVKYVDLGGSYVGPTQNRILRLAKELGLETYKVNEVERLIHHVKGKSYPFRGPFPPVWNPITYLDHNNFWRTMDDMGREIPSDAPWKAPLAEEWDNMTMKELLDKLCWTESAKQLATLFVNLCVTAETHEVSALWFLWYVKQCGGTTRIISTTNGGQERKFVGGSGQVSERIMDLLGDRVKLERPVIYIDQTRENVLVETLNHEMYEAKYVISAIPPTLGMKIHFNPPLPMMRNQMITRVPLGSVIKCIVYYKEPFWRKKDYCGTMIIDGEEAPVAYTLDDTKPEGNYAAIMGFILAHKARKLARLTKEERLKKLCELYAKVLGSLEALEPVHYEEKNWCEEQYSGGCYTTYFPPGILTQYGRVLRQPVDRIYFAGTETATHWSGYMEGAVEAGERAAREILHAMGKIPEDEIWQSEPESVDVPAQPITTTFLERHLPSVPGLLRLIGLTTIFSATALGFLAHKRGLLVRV

[43] = test system: Rattus norvegicus; test: Ability to recognize novel object in Sprague-Dawley rat at 1 mg/kg, sc after 24 hrs; assay type: functional, organism-based; design: dose 1 mg/kg
Summary of the method: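 Rats dosed subcutaneously 30 min before each of three experimental sessions. Discrimination between the novel and the familiar object was scored after a 24 h delay.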

[44] = target: 5-hydroxytryptamine receptor 2C (Homo sapiens) (UniProt P28335); test: Inhibition of 5HT2C receptor at 1 uM
[45] = Half life in human liver microsome; assay type: ADME; conditions: liver microsomes

Question: Which results are given for O=C(N[C@H]1CN2CCC1CC2)c1cc2ccoc2cn1 [PHA-543613]?
Answer: inhibition [1]: < 10%; inhibition [2]: < 10%; inhibition [3]: < 10%; inhibition [4]: < 10%; inhibition [5]: < 10%; inhibition [6]: < 10%; inhibition [7]: 20%; inhibition [8]: < 10%; inhibition [9]: 15%; inhibition [10]: < 10%; inhibition [11]: < 10%; IC50 [12]: > 10 µM; inhibition [13]: < 10%; inhibition [14]: < 10%; inhibition [15]: < 10%; inhibition [16]: < 10%; IC50 [17]: > 100 µM; bioavailability [18]: 63%; inhibition [19]: < 10%; inhibition [20]: < 10%; inhibition [21]: < 10%; inhibition [22]: < 10%; inhibition [23]: < 10%; Activity [24]: Active; inhibition [25]: < 10%; inhibition [26]: < 10%; inhibition [27]: 10%; inhibition [28]: < 10%; inhibition [29]: < 10%; inhibition [30]: < 10%; inhibition at 1 µM [31]: < 10%; inhibition [32]: < 10%; Kp at 1 h [33]: 1.5; inhibition [34]: 33%; inhibition [35]: 12%; inhibition [36]: < 10%; bioavailability [37]: 65%; inhibition [38]: < 10%; inhibition [39]: 14%; inhibition [40]: 67%; inhibition [41]: 11%; inhibition at 1 µM [42]: < 10%; Activity [43]: Active; inhibition [44]: < 10%; half-life [45]: > 2 h
